The record followed here is ChEMBL document CHEMBL4118256, “Second Generation of Mannich Base-Type Derivatives with in Vivo Activity against Trypanosoma cruzi” (J Med Chem, 2018).

The source made the active and inactive calls. The calls are words filed in the database; no cut-off is given here.

The test system of data set [1] is Trypanosoma cruzi. In words: Antitrypanosomal activity against Trypanosoma cruzi MHOM/Pe/2011/Arequipa DTU 5 epimastigotes assessed as effect on parasite glycolytic pathway by measuring reduction in pyruvate excretion at IC25 after 72 hrs by 1H NMR method. Type of data set: functional, organism-based. The procedure, abridged:
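Arequipa epimastigotes exposed at IC25 for 72 h alongside an untreated control. Excreted catabolites were analysed by 1H NMR, and each peak is reported as % variation versus the control. Three separate determinations.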

Data set [2] has as its system Trypanosoma cruzi. In words: Antitrypanosomal activity against Trypanosoma cruzi MHOM/Pe/2011/Arequipa DTU 5 epimastigotes assessed as reduction in mitochondrial membrane potential at IC25 after 72 hrs by Rho123 staining based flow cytometry relative to control. Type of data set: functional. Also noted: scale not given: the % may be the effect or the level left. In short, it runs like this:
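Arequipa epimastigotes were exposed at IC25 for 72 h, then labelled with Rhodamine 123 and analysed by flow cytometry. Result is % alteration in mitochondrial membrane potential versus untreated control.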
On the technique in general: A flow cytometer gives signals particle by particle.

Data set [3] can be described thus: Selectivity index, ratio of IC50 for African green monkey Vero cells to IC50 for Trypanosoma cruzi IRHOD/CO/2008/SN3 DTU 1 amastigotes infected in African green monkey Vero cells. To be noted: read-out: Ratio IC50. It is filed as toxicity. In short, it runs like this: (§1)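 SI is Vero IC50 divided by the IC50 for the stated parasite form. For Vero cytotoxicity, cells were seeded at 1.25×10^4 mL^-1 with compounds at 1000–1 µM, incubated 48 h, then given resazurin for a further 24 h (72 h total), with absorbance read at 570/600 nm. Triplicate, four determinations.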

A short description of data set [4]: Selectivity index, ratio of IC50 for African green monkey Vero cells to IC50 for Trypanosoma cruzi MHOM/Pe/2011/Arequipa DTU 5 trypamastigotes derived from infected Balb/c albino mouse. Type of data set: toxicity. To be noted: read-out: Ratio IC50. In short, it runs like this: as §1
Data set [5] relates to Mus musculus. In words: Hepatotoxicity in Balb/c mouse infected with Trypanosoma cruzi MHOM/Pe/2011/Arequipa DTU 5 trypamastigotes assessed as change in alkaline phosphatase level at 100 mg/kg, po once daily for 5 consecutive days starting from day 10 post infection measured on day 127 post infection by biochemical analysis relative to control. The conditions noted are these: in vivo. It is filed as toxicity, organism-based.

Data set [6] has as its system Trypanosoma cruzi. In words: Antitrypanosomal activity against Trypanosoma cruzi MHOM/Pe/2011/Arequipa DTU 5 trypamastigotes infected in Balb/c mouse assessed as reduction in Ig-G level in serum at 100 mg/kg, po once daily for 5 consecutive days starting from day 75 post infection measured on day 81 post infection by ELISA. Type of data set: functional, organism-based. A general note: ELISA stands for enzyme-linked immunosorbent assay.

Data set [7] has as its system Trypanosoma cruzi. Description: Trypanocidal activity against Trypanosoma cruzi MHOM/Pe/2011/Arequipa DTU 5 trypamastigotes derived from infected Balb/c albino mouse after 24 hrs by resazurin dye based assay. The conditions noted are these: MHOM/Pe/2011/Arequipa DTU 5, 24 h. It is filed as functional, organism-based. In short, it runs like this:
(§2)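 Bloodstream trypomastigotes taken from mice at peak parasitaemia were seeded at 2×10^6 mL^-1 in RPMI with 10% FBS. Compounds were added at 50–0.2 µM and incubated 24 h at 37 °C, 5% CO2, then with resazurin for 4 h. SDS was added and absorbance read at 570/600 nm. IC50 was fitted; triplicate, four separate determinations.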
(Alamar Blue is a resazurin reagent that responds to reducing activity.)

A short description of data set [8]: Selectivity index, ratio of IC50 for African green monkey Vero cells to IC50 for Trypanosoma cruzi MHOM/Pe/2011/Arequipa DTU 5 epimastigotes. Type of data set: toxicity. To be noted: read-out: Ratio IC50. The procedure, abridged:
as §1

The test system of data set [9] is Trypanosoma cruzi. Description: Induction of mitochondrial membrane potential disruption in Trypanosoma cruzi MHOM/Pe/2011/Arequipa DTU 5 epimastigotes assessed as inhibition of DNA replication and RNA synthesis at IC25 after 72 hrs by acridine orange staining based flow cytometry relative to control. It is filed as functional. In short, it runs like this: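 Arequipa epimastigotes were exposed for 72 h at IC25. DNA/RNA content was measured as acridine orange fluorescence by flow cytometry and compared with untreated control.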

Data set [10] has as its system Trypanosoma cruzi. In words: Trypanocidal activity against Trypanosoma cruzi IRHOD/CO/2008/SN3 DTU 1 epimastigotes after 48 hrs by resazurin dye based assay. Type of data set: functional, organism-based. To be noted: IRHOD/CO/2008/SN3 DTU 1, 48 h. In short, it runs like this: (§3)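 Exponential-phase epimastigotes were seeded at 5×10^5 mL^-1 with compounds at 100–0.2 µM (DMSO 0.01% v/v) at 28 °C. After 48 h, resazurin was added for another 24 h. SDS was then added and absorbance read at 570 and 600 nm.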

Data set [11] has as its system Trypanosoma cruzi. Description: Antitrypanosomal activity against Trypanosoma cruzi MHOM/Pe/2011/Arequipa DTU 5 trypamastigotes infected in Balb/c mouse assessed as reduction in splenomegaly at 100 mg/kg, po once daily for 5 consecutive days starting from day 10 post infection measured on day 127 post infection relative to control. Type of data set: functional. Also noted: scale not given: the % may be the effect or the level left.

For data set [12], the system named is Trypanosoma cruzi. Description: Trypanocidal activity against Trypanosoma cruzi IRHOD/CO/2008/SN3 DTU 1 trypamastigotes derived from infected Balb/c albino mouse after 24 hrs by resazurin dye based assay. It is filed as functional, organism-based. To be noted: IRHOD/CO/2008/SN3 DTU 1, 24 h. In short, it runs like this:
as §2

The subject of data set [13] is Trypanosoma cruzi. In words: Trypanocidal activity against Trypanosoma cruzi IRHOD/CO/2008/SN3 DTU 1 amastigotes infected in African green monkey Vero cells after 72 hrs by Giemsa-staining based microscopic assay. Type of data set: functional, organism-based. The conditions noted are these: IRHOD/CO/2008/SN3 DTU 1, Vero. The procedure, abridged: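 Vero cells were seeded at 1×10^4/well on coverslips. After 24 h they were infected with culture-derived trypomastigotes (MOI 1:10, 24 h), then washed. Compounds were added at 100–0.2 µM (DMSO 0.01% v/v) for 72 h at 37 °C, 5% CO2. Slides were methanol-fixed and Giemsa-stained; amastigotes and infected cells were counted over 500 host cells. IC50 was derived by curve fitting; triplicate wells, four separate determinations.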

Data set [14] is described as follows: Selectivity index, ratio of IC50 for African green monkey Vero cells to IC50 for Trypanosoma cruzi IRHOD/CO/2008/SN3 DTU 1 trypamastigotes derived from infected Balb/c albino mouse. The conditions noted are these: read-out: Ratio IC50. It is filed as toxicity. The procedure, abridged: as §1
The subject of data set [15] is Mus musculus. In words: Hepatotoxicity in Balb/c mouse infected with Trypanosoma cruzi MHOM/Pe/2011/Arequipa DTU 5 trypamastigotes assessed as change in total bilirubin level at […], po once daily for 5 consecutive days starting from day 75 post infection measured on day 127 post infection by biochemical analysis relative to control. It is filed as toxicity, organism-based. The conditions noted are these: in vivo.

Data set [16] in a line: Selectivity index, ratio of IC50 for African green monkey Vero cells to IC50 for Trypanosoma cruzi TINF/CH/1956/Tulahuen DTU 6 trypamastigotes derived from infected Balb/c albino mouse. It is filed as toxicity. The conditions noted are these: read-out: Ratio IC50. The procedure, abridged: as §1
Data set [17] can be described thus: Selectivity index, ratio of IC50 for African green monkey Vero cells to IC50 for Trypanosoma cruzi MHOM/Pe/2011/Arequipa DTU 5 amastigotes infected in African green monkey Vero cells. The conditions noted are these: read-out: Ratio IC50. It is filed as toxicity. The procedure, abridged: as §1
The subject of data set [18] is Trypanosoma cruzi. Description: Trypanocidal activity against Trypanosoma cruzi MHOM/Pe/2011/Arequipa DTU 5 amastigotes infected in African green monkey Vero cells assessed as infected cells at 50 uM after 72 hrs by Giemsa-staining based microscopic assay relative to control. It is filed as functional. In short, it runs like this:
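Infected Vero cell cultures were exposed for 72 h to a range of concentrations. Infected cells were counted microscopically on Giemsa-stained preparations and expressed relative to infected untreated controls. Values are means of three separate determinations; IC50 was derived by curve fitting.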

Data set [19] relates to Mus musculus. Description: Toxicity in Balb/c mouse assessed as reduction in body mass at […], po once daily for 5 consecutive days starting from day 75 post infection relative to control. Type of data set: organism-based. Also noted: scale not given: the % may be the effect or the level left. To be noted: in vivo. The procedure, abridged: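 Infected female BALB/c mice, six per group, received oral doses of 20 mg·kg^-1/day for 5 consecutive days (total 100 mg·kg^-1) in 5% DMSO/0.5% HPMC vehicle, from day 10 or day 75 pi. Body mass and deaths were monitored during and after treatment.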

The test system of data set [20] is Trypanosoma cruzi. Description: Trypanocidal activity against Trypanosoma cruzi TINF/CH/1956/Tulahuen DTU 6 epimastigotes after 48 hrs by resazurin dye based assay. Type of data set: functional, organism-based. The conditions noted are these: TINF/CH/1956/Tulahuen DTU 6, 48 h. The procedure, abridged:
as §3

For orientation: IC50 means the concentration that inhibits the measured activity by half. Regarding `COc1ccc(C(=O)CCN2CCN(c3ccc(Cl)cc3)CC2)cc1`, the outcome in the data set with Trypanosoma cruzi [1] and with Trypanosoma cruzi [6] was inactive. The Activity in the data set on Trypanosoma cruzi [2] is 27.4%; with Mus musculus [5], less than 10%; with Trypanosoma cruzi [11] it was 52%; with Mus musculus [15], less than 10%; with Trypanosoma cruzi [18] it was 15%; with Mus musculus [19] it was greater than 10%. The selectivity ratio in data set [3] is 51.5; in [4] it was 89.6; in data set [8], 31.5; in data set [14] it was 76.1; in data set [16], 103; in [17], 82.4. The IC50 in the data set with Trypanosoma cruzi [7] is 3.4 µM; in the data set on Trypanosoma cruzi [10], 6.3 µM; in the data set on Trypanosoma cruzi [12], 3.9 µM; with Trypanosoma cruzi [13] it was 5.8 µM; in the data set on Trypanosoma cruzi [20], 7.3 µM. Further, the “inhibition (INH)” value with Trypanosoma cruzi [9] is listed as 18%.
On to `COc1ccc(C(=O)CCN2CCN(c3ccc([N+](=O)[O-])cc3)CC2)cc1`, for which the outcome in the data set on Trypanosoma cruzi [1] and in the data set on Trypanosoma cruzi [6] was inactive. In addition, the Activity in the data set on Trypanosoma cruzi [2] is 76.3%; with Mus musculus [5] it was less than 10%; in the data set with Mus musculus [15], less than 10%; in the data set with Trypanosoma cruzi [18], 52%; in the data set on Mus musculus [19], greater than 10%. Besides, the selectivity ratio amounted to 19.2 in data set [3]; 50.4 in data set [4]; 18.6 in data set [8]; 187 in data set [14]; 40.6 in [16]; 20 in [17]. For the same compound, the IC50 was 11.7 µM with Trypanosoma cruzi [7]; 22 µM with Trypanosoma cruzi [10]; 3.1 µM in the data set with Trypanosoma cruzi [12]; 30.5 µM in the data set with Trypanosoma cruzi [13]; 37.4 µM with Trypanosoma cruzi [20]. Moreover, the “inhibition (INH)” value with Trypanosoma cruzi [9] worked out at 72.9%. The result in the data set on Trypanosoma cruzi [11] was Active.
With `O=C(Cn1ccnc1[N+](=O)[O-])NCc1ccccc1` [BENZNIDAZOLE], the Activity stood at 35.4% in the data set with Trypanosoma cruzi [2] and 20% in the data set on Trypanosoma cruzi [18]. For the same compound, the IC50 with Trypanosoma cruzi [7] amounted to 12.4 µM; in the data set on Trypanosoma cruzi [20], 19.7 µM. Besides, in the data set with Trypanosoma cruzi [9], the “inhibition (INH)” value was 22.4%.
On to `COc1ccc(C(=O)CCN2CCN(c3ccc(F)cc3)CC2)cc1`, for which the outcome in the data set on Trypanosoma cruzi [1] and with Trypanosoma cruzi [11] was Active. In addition, the Activity in the data set on Trypanosoma cruzi [2] is reported as 25.6%; in the data set on Mus musculus [5], less than 10%; in the data set with Mus musculus [15] it was less than 10%; in the data set with Trypanosoma cruzi [18], 7%; in the data set with Mus musculus [19], greater than 10%. In addition, the selectivity ratio in [3] is 17.6; in data set [4] it was 49.1; in [8] it was 40.2; in data set [14] it was 39.9; in [16], 47.4; in data set [17], 88.7. Further, in the data set with Trypanosoma cruzi [6], the result was inactive. The IC50 was determined as 1.1 µM with Trypanosoma cruzi [7]; 2 µM in the data set with Trypanosoma cruzi [10]; 1.4 µM in the data set with Trypanosoma cruzi [12]; 3.1 µM in the data set with Trypanosoma cruzi [13]; 1.8 µM with Trypanosoma cruzi [20]. In the data set on Trypanosoma cruzi [9], the “inhibition (INH)” value is 24.6%.
